{"source": "ChEMBL document CHEMBL4270554", "about": "“Discovery of the cancer cell selective dual acting anti-cancer agent (Z)-2-(1H-indol-3-yl)-3-(isoquinolin-5-yl)acrylonitrile (A131)” (Eur J Med Chem, 2018)", "key": {"HeLa [1]": {"tested_on": "HeLa", "assay": "Induction of autophagy in human HeLa cells assessed as increase in LC3-2 to LC3-1 ratio at 10 uM after 6 hrs by immunoblot analysis relative to control", "type": "functional", "method_in_brief": "(§1)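 HeLa cells exposed 6 h to test agent (0.625–10 μM series) or chloroquine (1.25–100 μM series) vs DMSO; lysed in 1% Triton buffer (25 mM Tris pH 8.0, 150 mM NaCl, DTT, protease/phosphatase inhibitors), 14% SDS-PAGE, immunoblot with anti-LC3, anti-pH3(Ser10), β-actin loading. LC3-II/LC3-I band intensity ratio expressed relative to DMSO control.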"}, "HeLa [2]": {"tested_on": "HeLa", "assay": "Induction of autophagy in human HeLa cells assessed as increase in LC3-2 to LC3-1 ratio at 2.5 uM after 6 hrs by immunoblot analysis relative to control", "type": "functional", "method_in_brief": "as §1"}, "HeLa [3]": {"tested_on": "HeLa", "assay": "Induction of mitotic arrest in human HeLa cells assessed as formation of misaligned chromosomes at 15 to 25 uM after 6 hrs by DAPI staining-based immunofluorescence analysis", "type": "functional, cell-based"}, "HeLa [4]": {"tested_on": "HeLa", "assay": "Induction of mitotic arrest in human HeLa cells assessed as formation of disorganized spindles at 15 to 25 uM after 6 hrs by DAPI staining-based immunofluorescence analysis", "type": "functional, cell-based"}, "HeLa [5]": {"tested_on": "HeLa", "assay": "Inhibition of mitotic progression in human HeLa cells assessed as upregulation of phosphorylated histone H3 (Ser10) level up to 100 uM after 6 hrs by immunoblot analysis", "type": "functional, cell-based", "method_in_brief": "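HeLa cells treated 6 h with 0.625–10 μM test agent or chloroquine (1.25–100 μM), or DMSO. Lysis in 1% Triton buffer (pH 8.0) with protease and phosphatase inhibitors, 14% SDS-PAGE, immunoblot for LC3, pH3 (Ser10) and β-actin. Band intensity ratios (LC3-II/LC3-I; pH3) expressed relative to DMSO control.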"}, "HeLa [6]": {"tested_on": "HeLa", "assay": "Induction of autophagy in human HeLa cells assessed as increase in LC3-2 to LC3-1 ratio at 100 uM after 6 hrs by immunoblot analysis relative to control", "type": "functional", "method_in_brief": "as §1"}, "HeLa [7]": {"tested_on": "HeLa", "assay": "Induction of autophagy in human HeLa cells assessed as increase in LC3-2 to LC3-1 ratio at 1.25 uM after 6 hrs by immunoblot analysis relative to control", "type": "functional", "method_in_brief": "as §1"}, "HeLa [8]": {"tested_on": "HeLa", "assay": "Induction of autophagy in human HeLa cells assessed as increase in LC3-2 to LC3-1 ratio at 50 uM after 6 hrs by immunoblot analysis relative to control", "type": "functional", "method_in_brief": "as §1"}}, "note": "Activity calls are given as the source filed them. The rule behind the calls is not given here."}
{"smiles": "CCN(CC)CCCC(C)Nc1ccnc2cc(Cl)ccc12", "note": "(stereo not drawn) [CHLOROQUINE]", "values": [{"measurement": "fold change (FC)", "setting": "HeLa [1]", "value": 3.1}, {"measurement": "fold change (FC)", "setting": "HeLa [2]", "value": 1.9}, {"measurement": "Activity", "setting": "HeLa [3]", "value": "inactive"}, {"measurement": "Activity", "setting": "HeLa [4]", "value": "inactive"}, {"measurement": "inhibition", "setting": "HeLa [5]", "value": "inactive"}, {"measurement": "fold change (FC)", "setting": "HeLa [6]", "value": 4.2}, {"measurement": "fold change (FC)", "setting": "HeLa [7]", "value": 1.7}, {"measurement": "fold change (FC)", "setting": "HeLa [8]", "value": 4.2}]}
